From ChEMBL document CHEMBL4715895, “Synthesis of erythro- B13 enantiomers and stereospecific action of full set of B13-isomers in MCF7 breast carcinoma cells: Cellular metabolism and effects on sphingolipids” (Bioorg Med Chem, 2021)

Tests used:
[1] = Drug metabolism in human MCF7 cells assessed as ceramidase-mediated C16 metabolite formation at 1 to 10 uM after 24 hrs by UHPLC-MS/MS analysis; type: ADME, cell-based; settings: mcf7, 24 h, dose 1-10 µM
[2] = Drug metabolism in human MCF7 cells assessed as ceramidase mediated C24:1 metabolite formation after 24 hrs by UHPLC-MS/MS analysis; type: ADME, cell-based; settings: mcf7, 24 h
Summary of the method: (§1)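 Cells were treated with 10uM of each isomer for 24h, then pellets were collected and lipids extracted. C16 and C24:1 analogs were quantified by UHPLC-MS/MS as pmol/nmol lipid phosphate, referenced against standards. Values are means ± st dev of triplicates from 3 separate experiments.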

[3] = Drug metabolism in human MCF7 cells assessed as ceramidase mediated C16 metabolite formation after 24 hrs by UHPLC-MS/MS analysis; type: ADME, cell-based; settings: mcf7, 24 h; summary of the method: as §1
[4] = Drug metabolism in human MCF7 cells assessed as reduction in endogenous sphingosine level at 1 to 10 uM after 24 hrs by UHPLC-MS/MS analysis; type: ADME, cell-based; settings: mcf7, 24 h, dose 1-10 µM
Summary of the method: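 Isomers were applied at 1, 5 and 10uM for 24h. Endogenous Sph was measured in extracted pellet lipids by UHPLC-MS/MS (pmol/nmol lipid phosphate); the Cer/Sph ratio was also calculated. Values are triplicate means ± st dev versus control.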

[5] = Drug metabolism in human MCF7 cells assessed as reduction in elevation of C26-ceramide metabolite formation at 10 uM after 1 hr by UHPLC-MS/MS analysis; type: ADME, cell-based; settings: mcf7, 1 h
Summary of the method: (§2)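 After 1h of exposure to 10uM of each isomer, MCF7 pellets were extracted. Endogenous Cn-Cer and Cn-dhCer species were quantified by UHPLC-MS/MS as pmol/nmol lipid phosphate. Results are triplicate means ± st dev versus control.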

[6] = Drug metabolism in human MCF7 cells assessed as increase in C16-ceramide metabolite formation at 10 uM after 1 hr by UHPLC-MS/MS analysis; type: ADME, cell-based; settings: mcf7, 1 h; summary of the method: as §2
[7] = Drug metabolism in human MCF7 cells assessed as increase in C14-ceramide metabolite formation at 10 uM after 1 hr by UHPLC-MS/MS analysis; type: ADME, cell-based; settings: mcf7, 1 h; summary of the method: as §2
[8] = Drug uptake in human MCF7 cells at 1 to 10 uM after 24 hrs by HPLC-MS/MS analysis; type: ADME, cell-based; settings: mcf7, 24 h, dose 1-10 µM
Summary of the method: (§3)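 MCF7 cells received 1, 5 or 10uM of each isomer for 1h or 24h as stated. Intracellular isomer levels were quantified by UHPLC-MS/MS of lipid extracts from cell pellets. Data are means ± st dev of triplicates.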

MCF7 [9] = assay: Antiproliferative activity against human MCF7 cells assessed as growth inhibition after 72 hrs by MTT assay; type: functional, cell-based; settings: MCF7, 72 h
Summary of the method: (§4)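 MCF7 (RPMI 1640 with 10% FBS, 2mM L-glutamine, 37°C, 5% CO2) harvested in exponential growth, then exposed to each B13 stereoisomer for the stated time. Viable cells were quantified by MTT and expressed as % of untreated control (means ± st dev, 5 replicates). IC50 values were derived per time point.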

MCF7 [10] = assay: Antiproliferative activity against human MCF7 cells assessed as growth inhibition after 48 hrs by MTT assay; type: functional, cell-based; settings: MCF7, 48 h
MCF7 [11] = assay: Antiproliferative activity against human MCF7 cells assessed as growth inhibition after 24 hrs by MTT assay; type: functional, cell-based; settings: MCF7, 24 h; summary of the method: as §4
[12] = Drug uptake in human MCF7 cells at 1 to 10 uM after 1 hr by HPLC-MS/MS analysis; type: ADME, cell-based; settings: mcf7, 1 h, dose 1-10 µM; summary of the method: as §3
[13] = Drugmetabolism in human MCF7 cells assessed as formation of phosphorylated free sphingoid base at 1 to 10 uM after 24 hrs by UHPLC-MS/MS analysis; type: ADME, cell-based; settings: mcf7, 24 h, dose 1-10 µM
[14] = Drug metabolism in human MCF7 cells assessed as increase in C26-dihydroceramide elevation at 10 uM after 1 hr by UHPLC-MS/MS analysis; type: ADME, cell-based; settings: mcf7, 1 h; summary of the method: as §2
[15] = Drug metabolism in human MCF7 cells assessed as increase in C26:1-dihydroceramide elevation at 10 uM after 1 hr by UHPLC-MS/MS analysis; type: ADME, cell-based; settings: mcf7, 1 h; summary of the method: as §2
[16] = Drug metabolism in human MCF7 cells assessed as increase in C24-dihydroceramide elevation at 10 uM after 1 hr by UHPLC-MS/MS analysis; type: ADME, cell-based; settings: mcf7, 1 h; summary of the method: as §2
[17] = Drug metabolism in human MCF7 cells assessed as increase in C24:1-dihydroceramide elevation at 10 uM after 1 hr by UHPLC-MS/MS analysis; type: ADME, cell-based; settings: mcf7, 1 h; summary of the method: as §2
[18] = Drug metabolism in human MCF7 cells assessed as elevation of =<C18-ceramide metabolite at 10 uM after 24 hr by UHPLC-MS/MS analysis; type: ADME, cell-based; settings: mcf7, 24 h
Summary of the method: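 Each isomer was given at 10uM to MCF7 cells for 24h. Lipid extracts of the cell pellets were profiled by UHPLC-MS/MS for Cn-Cer species, normalized to lipid phosphate (pmol/nmol). Data are means ± st dev of triplicates, compared with vehicle control (p<0.05).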

| Structure (SMILES) | Drug metabolism [1] | Drug metabolism [2] | Drug metabolism [3] | Drug metabolism [4] | Drug metabolism [5] | Drug metabolism [6] | Drug metabolism [7] | Drug uptake [8] | IC50 (MCF7 [9]) | IC50 (MCF7 [10]) | IC50 (MCF7 [11]) | Drug uptake [12] | Drug metabolism [13] | Drug metabolism [14] | Drug metabolism [15] | Drug metabolism [16] | Drug metabolism [17] | Drug metabolism [18] |
| --- | --- | --- | --- | --- | --- | --- | --- | --- | --- | --- | --- | --- | --- | --- | --- | --- | --- | --- |
| CCCCCCCCCCCCCC(=O)N[C@H](CO)[C@H](O)c1ccc([N+](=O)[O-])cc1 | Metabolite_Detected | Metabolite_Detected | Metabolite_Detected | Metabolite_Detected | Metabolite_Detected | Metabolite_Detected | Metabolite_Detected | Active | 37 µM | 35.6 µM | 42.3 µM | Active |  |  |  |  |  |  |
| CCCCCCCCCCCCCC(=O)N[C@@H](CO)[C@@H](O)c1ccc([N+](=O)[O-])cc1 | Metabolite_Detected | Metabolite_Detected | Metabolite_Detected | Metabolite_Detected |  |  |  | Active | 46.6 µM | 43.6 µM | 54.1 µM | Active |  |  |  |  |  |  |
| CCCCCCCCCCCCCC(=O)N[C@@H](CO)[C@H](O)c1ccc([N+](=O)[O-])cc1 | Metabolite_Detected | Metabolite_Detected | Metabolite_Detected |  |  |  |  | Not Active | 9.39 µM | 8.08 µM | 10.2 µM | Active | Metabolite_Detected | Metabolite_Detected | Metabolite_Detected | Metabolite_Detected | Metabolite_Detected | Metabolite_Detected |
| CCCCCCCCCCCCCC(=O)N[C@H](CO)[C@@H](O)c1ccc([N+](=O)[O-])cc1 | Metabolite_Detected | Metabolite_Detected | Metabolite_Detected | Metabolite_Detected |  |  |  | Active | 13.5 µM | 13.1 µM | 18 µM | Active |  |  |  |  |  |  |
